High-throughput results: PubChem BioAssay, Broad Institute
ERAP1 HTS inh = ERAP1 (human) enzyme inhibition. inhibition, % at 10.7 µM. Q9NZ08. actives 0.15% (n = 340,000). recombinant ERAP1, Leu-AMC fluorescence, 60 min;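 active means mean replicate inhibition of at least 30%, or all replicates individually reaching that 30% level; inactive means mean below 30% and not every replicate reaching it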;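 further: 0% = neutral control wells and 100% = L-leucinethiol positive control wells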
Target sequence (Q9NZ08 whole entry, looked up): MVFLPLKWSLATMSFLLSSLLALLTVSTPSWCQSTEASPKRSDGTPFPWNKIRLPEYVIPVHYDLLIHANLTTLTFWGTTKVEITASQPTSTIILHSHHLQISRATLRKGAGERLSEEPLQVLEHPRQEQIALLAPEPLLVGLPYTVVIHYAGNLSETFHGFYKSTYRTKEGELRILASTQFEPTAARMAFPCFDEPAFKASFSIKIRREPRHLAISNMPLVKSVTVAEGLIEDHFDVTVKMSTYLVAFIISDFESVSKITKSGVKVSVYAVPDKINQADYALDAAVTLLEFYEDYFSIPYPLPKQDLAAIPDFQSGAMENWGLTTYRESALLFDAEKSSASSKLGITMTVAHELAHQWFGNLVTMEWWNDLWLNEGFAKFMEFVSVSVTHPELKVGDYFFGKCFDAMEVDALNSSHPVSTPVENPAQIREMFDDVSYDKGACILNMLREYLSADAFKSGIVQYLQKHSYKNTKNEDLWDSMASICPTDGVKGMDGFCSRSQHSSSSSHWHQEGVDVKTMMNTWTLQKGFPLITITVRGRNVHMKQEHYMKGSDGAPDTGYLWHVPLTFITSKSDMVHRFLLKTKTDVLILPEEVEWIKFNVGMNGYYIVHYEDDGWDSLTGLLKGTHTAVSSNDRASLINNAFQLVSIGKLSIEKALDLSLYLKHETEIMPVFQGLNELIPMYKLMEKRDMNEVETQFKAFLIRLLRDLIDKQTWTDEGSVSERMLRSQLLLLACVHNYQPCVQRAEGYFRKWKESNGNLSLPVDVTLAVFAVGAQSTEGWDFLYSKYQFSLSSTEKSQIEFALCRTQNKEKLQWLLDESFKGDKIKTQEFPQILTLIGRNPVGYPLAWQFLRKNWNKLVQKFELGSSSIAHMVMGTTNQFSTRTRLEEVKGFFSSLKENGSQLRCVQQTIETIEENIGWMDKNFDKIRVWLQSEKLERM
DENV2 CPE rescue = inhibitors of DENV2 cytopathic effect | DENV2-infected cells, cytopathic effect rescue, plate reader | CPE inhibition, % at 9.99 µM | actives 1.7% (n = 350,000) | AID 651640; in the data active means CPE inhibition above about 20%, passing the limit was not always enough; tested in BHK-21 cells;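 further: 0% = median of neutral control wells and 100% = median of positive control wells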
S100A4 MyoIIA = blocks human S100A4 binding to myosin IIA peptide | S100A4/TAMRA-MyoIIA peptide fluorescence polarization | inhibition, % at 10.7 µM | actives 0.14% (n = 360,000);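 active means mean inhibition of at least 70% across replicates, with every replicate also reaching that level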
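Material: S100A4 monomer protein / Buffer or medium: 50 mM HEPES pH 7.2, 10 mM CaCl2, 100 mM KCl / Times: 5 min incubation before reading / Benchmarks: neutral control DMSO, positive control TFP / Reagent: labelled myosin peptide probe, 5 nM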
CAL PDZ FP-1 = inhibitors of human CAL PDZ peptide binding; Q9HD26; purified CAL PDZ, TMR-peptide fluorescence polarization, 1 h; inhibition, % at 24.9 µM; actives 0.92% (n = 300,000); AID 602252;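 active means mean inhibition of at least 30% with at least half of replicates also reaching 30%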;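 further: 0% = DMSO neutral control and 100% = excess unlabeled competitor peptide PRC23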
SIRT5 inh = blocks human SIRT5 desuccinylation of peptide; Q9NXA8; Purified SirT5, succinyl-peptide AMC, trypsin-coupled fluorescence; actives 1.1% (n = 330,000); inhibition, % at 15 µM; in the data active means inhibition above about 15%
CAL PDZ FP-2 = human CAL PDZ-peptide interaction inhibition; Q9HD26; purified CAL PDZ, TMR-peptide fluorescence polarization, 1 h; inhibition, % at 20 µM; actives 0.02% (n = 330,000); AID 504414;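 active means highest replicate inhibition of at least 40%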;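 further: plate controls were DMSO neutral control wells for no effect and unlabeled competitor peptide control wells for full effect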
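Material: tagged CAL PDZ domain; buffer or medium: 25 mM sodium phosphate pH 7.4, 150 mM NaCl, TCEP, IgG, Thesit; compound dosing: single point, 20 µM; schedule: 1 h incubation at room temperature before polarization reading; measured by: FP readout, S and P plane fluorescence; read-out basis: percent inhibition from loss of millipolarization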
Numbers without * were called inactive; ! = repeats disagree. Shown are actives, neighbours in structure and some others; about 2.9% of the full set was active somewhere.

`CCOC(=O)C1=C(C)NC(C)=C(C(=O)OCC)C1c1ccc(OC)cc1` gave CAL PDZ FP-1 -3 and CAL PDZ FP-2 -1.
Screening CC1(C)CC(=O)C2=C(C1)Nc1cc3c(cc1C2c1ccc2c(c1)OCO2)OCO3 (centres undefined) returned ERAP1 HTS inh 1, DENV2 CPE rescue 38*, S100A4 MyoIIA 0 and CAL PDZ FP-2 1.
`O=C(NCCc1ccccc1)c1ccc(NC(=O)C2CC2)cc1` gave ERAP1 HTS inh 1, DENV2 CPE rescue 14, S100A4 MyoIIA -4, CAL PDZ FP-1 59*, SIRT5 inh -1 and CAL PDZ FP-2 -1.
For COc1ccc(CN(C)C[C@@H]2Oc3ccc(NC(=O)CCN4CCOCC4)cc3C(=O)N([C@@H](C)CO)C[C@H]2C)cc1 the results were ERAP1 HTS inh -6, DENV2 CPE rescue 21*, S100A4 MyoIIA -7 and SIRT5 inh -2.
`CC(C)Cn1nc(NC(=O)C(C)(C)C)c2cc3ccccc3nc21` gave CAL PDZ FP-2 -2.
C[C@@H]1CN([C@H](C)CO)C(=O)c2cc(C3=CCCCC3)cnc2O[C@@H]1CN(C)C(=O)c1ccncc1 was read as ERAP1 HTS inh 2, DENV2 CPE rescue 1, S100A4 MyoIIA 11 and SIRT5 inh -2.
Screening O=C(C[C@@H]1CC[C@@H](NC(=O)Nc2cc(F)ccc2F)[C@H](CO)O1)NCc1ccc2c(c1)OCO2 returned ERAP1 HTS inh -1, DENV2 CPE rescue 3, S100A4 MyoIIA 1 and SIRT5 inh 4.
`COc1ccc(C)cc1NS(=O)(=O)c1ccc2c(c1)n(C)c(=O)n2C` gave ERAP1 HTS inh 0, DENV2 CPE rescue 6, S100A4 MyoIIA 6, CAL PDZ FP-1 4, SIRT5 inh -1 and CAL PDZ FP-2 -1.
Screening O=C(N[C@H]1CC[C@H](CCNS(=O)(=O)c2ccc(Cl)cc2)O[C@H]1CO)c1cccc(F)c1 returned ERAP1 HTS inh 0, DENV2 CPE rescue 55*, S100A4 MyoIIA -3 and SIRT5 inh 5.
Screening CCCN1C[C@H](C)[C@@H](OC)CN(C)C(=O)c2ccc(NC(=O)c3ccccc3)cc2OC[C@@H]1C returned ERAP1 HTS inh 0, DENV2 CPE rescue 23* and S100A4 MyoIIA 3.
`O=C(C[C@@H]1CC[C@@H](NC(=O)Nc2cccc(F)c2)[C@H](CO)O1)NCC1CC1` gave ERAP1 HTS inh 0, DENV2 CPE rescue 14, S100A4 MyoIIA 2 and SIRT5 inh 22*.
Screening C[C@@H](O)C#Cc1ccc([C@@H]2[C@H](CO)N3CCCCN(C(=O)c4ccc(F)cc4)C[C@@H]23)cc1 returned ERAP1 HTS inh 1, DENV2 CPE rescue 10, S100A4 MyoIIA 1 and SIRT5 inh -2.
COc1ccccc1CN1CCNC(=O)C1CC(=O)NCCCN1CCOCC1 (centres undefined) was read as ERAP1 HTS inh 0, DENV2 CPE rescue 1, S100A4 MyoIIA 131* and SIRT5 inh 0.
Screening COc1ccc(NC(=O)NC2(C(=O)N3CCCCCC3)CCCCC2)cc1 returned CAL PDZ FP-1 -2 and CAL PDZ FP-2 -4.
`COc1ccc(NC(=O)Nc2ccc3c(c2)C(=O)N([C@H](C)CO)C[C@H](C)[C@H](CN(C)Cc2ccc(C(F)(F)F)cc2)OCCCC[C@H](C)O3)cc1` gave ERAP1 HTS inh -5, DENV2 CPE rescue -4, S100A4 MyoIIA 157* and SIRT5 inh 2.
`Cc1ccc(C(=O)NC(=S)NCC(=O)c2ccccc2)cc1` gave CAL PDZ FP-1 33*.
O=C(c1ccc(NS(=O)(=O)c2cccc(F)c2)cc1)N1CCCC1 was read as ERAP1 HTS inh 1, DENV2 CPE rescue 0, S100A4 MyoIIA 16, CAL PDZ FP-1 -5, SIRT5 inh 0 and CAL PDZ FP-2 -3.
N#Cc1ccc(CSc2nnc(-c3cccc(S(=O)(=O)N4CCCCC4)c3)o2)cc1 was read as CAL PDZ FP-1 44* and CAL PDZ FP-2 -1.
Screening Cc1cccn2c(=O)c3cc(C(=O)NCC4CCCO4)c(=N)n(C4CCCC4)c3nc12 (centres undefined) returned ERAP1 HTS inh inactive, DENV2 CPE rescue -2, S100A4 MyoIIA -2, CAL PDZ FP-1 -1, SIRT5 inh 81* and CAL PDZ FP-2 -3.
Screening Cc1ccc(C(=O)N2CCN(Cc3ccc4c(c3)OCO4)CC2)cc1S(=O)(=O)N1CCOCC1 returned DENV2 CPE rescue 4, S100A4 MyoIIA 0, CAL PDZ FP-1 9, SIRT5 inh 16* and CAL PDZ FP-2 0.
O=C1C=C(c2ccccc2)C(c2ccccc2)C1 (centres undefined) was read as ERAP1 HTS inh -7, DENV2 CPE rescue 11, S100A4 MyoIIA -11, SIRT5 inh 1 and CAL PDZ FP-2 48*.
For COc1ccccc1CNC(=O)C[C@@H]1C[C@@H]2c3cc(NC(=O)NC4CCCC4)ccc3O[C@@H]2[C@H](CO)O1 the results were ERAP1 HTS inh -3, DENV2 CPE rescue 19, S100A4 MyoIIA 2 and SIRT5 inh -2.
Screening CCN(CC(=O)Nc1c(F)cccc1F)C(=O)Cn1c(=O)cnc2ccccc21 returned ERAP1 HTS inh 1, DENV2 CPE rescue -9, S100A4 MyoIIA 7, CAL PDZ FP-1 10, SIRT5 inh -5 and CAL PDZ FP-2 2.
For CC1Cc2ccccc2N1C(=O)c1cnc2ccccn2c1=O (centres undefined) the results were CAL PDZ FP-1 -3 and CAL PDZ FP-2 -1.
`Cc1csc2ncc(C(=O)N3c4ccccc4CC3C)c(=O)n12` (centres undefined) gave ERAP1 HTS inh 0, DENV2 CPE rescue 2, S100A4 MyoIIA -2, SIRT5 inh 16* and CAL PDZ FP-2 0.
For COc1ccc(S(=O)(=O)Nc2ccc3c(c2)C(=O)N([C@@H](C)CO)C[C@H](C)[C@@H](CN(C)C(=O)Nc2cccc4ccccc24)OCCCC[C@@H](C)O3)cc1 the results were ERAP1 HTS inh -2, DENV2 CPE rescue 26*, S100A4 MyoIIA -4 and SIRT5 inh 3.
